Data as given in article PMC3678535 (Biochemistry, 2013).
“And” between values parts separate entries of the source, which are not always exact repeats. Identical values can stand only once. Like-named read-outs stand apart in the source and are kept apart here.

Experiments:
[1] = target: T1, iNOS (Mus musculus, UniProt P29477); assay: Ferric difference spectral binding assay; set-up: species or system murine
Summary of the method: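 Murine iNOS (E. coli-expressed, purified), 5 μM, in 100 mM HEPES pH 7.5 with 10 μM H4B, scanned 380–500 nm against a HEPES/H4B blank. […] Test compound titrated at 0.1–1 mM final, additions kept under 5% volume. Ks from Michaelis-Menten fit of concentration vs absorbance difference (local maximum minus minimum).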

[2] = target: T1, iNOS; assay: NO production measured with the Griess reagent, longer incubations; format: biochemical, murine; conditions: incubations of 1, 2, 6, 12 and 24 hours
Summary of the method: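 Purified murine iNOS (E. coli-expressed), 100 nM, incubated 1, 2, 6, 12 and 24 h with test compound at various concentrations, 100 μM NADPH and 10 μM H4B in 100 mM HEPES, 10% glycerol, pH 7.5. Lactate dehydrogenase added to oxidize leftover NADPH, then Griess reagents added. Nitrite/nitrate read by absorbance at 540 nm.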

[3] = tested on: Methanol oxidase (MeOX); conditions: depending on the O2 concentration; cited from earlier work
[4] = target: T1, iNOS; assay: Substrate uncoupling: NADPH consumption versus NO production; format: biochemical, murine; conditions: 20 μM arginine, 20 μM NHA, 100 μM NMOA, 100 μM NHMA
[5] = target: rat nNOS (Rattus norvegicus, UniProt P29476); assay: NO production, hemoglobin capture assay; format: biochemical; conditions: for Km: NO production, 22 °C, pH 7.5
Chain of rat nNOS (P29476 whole entry): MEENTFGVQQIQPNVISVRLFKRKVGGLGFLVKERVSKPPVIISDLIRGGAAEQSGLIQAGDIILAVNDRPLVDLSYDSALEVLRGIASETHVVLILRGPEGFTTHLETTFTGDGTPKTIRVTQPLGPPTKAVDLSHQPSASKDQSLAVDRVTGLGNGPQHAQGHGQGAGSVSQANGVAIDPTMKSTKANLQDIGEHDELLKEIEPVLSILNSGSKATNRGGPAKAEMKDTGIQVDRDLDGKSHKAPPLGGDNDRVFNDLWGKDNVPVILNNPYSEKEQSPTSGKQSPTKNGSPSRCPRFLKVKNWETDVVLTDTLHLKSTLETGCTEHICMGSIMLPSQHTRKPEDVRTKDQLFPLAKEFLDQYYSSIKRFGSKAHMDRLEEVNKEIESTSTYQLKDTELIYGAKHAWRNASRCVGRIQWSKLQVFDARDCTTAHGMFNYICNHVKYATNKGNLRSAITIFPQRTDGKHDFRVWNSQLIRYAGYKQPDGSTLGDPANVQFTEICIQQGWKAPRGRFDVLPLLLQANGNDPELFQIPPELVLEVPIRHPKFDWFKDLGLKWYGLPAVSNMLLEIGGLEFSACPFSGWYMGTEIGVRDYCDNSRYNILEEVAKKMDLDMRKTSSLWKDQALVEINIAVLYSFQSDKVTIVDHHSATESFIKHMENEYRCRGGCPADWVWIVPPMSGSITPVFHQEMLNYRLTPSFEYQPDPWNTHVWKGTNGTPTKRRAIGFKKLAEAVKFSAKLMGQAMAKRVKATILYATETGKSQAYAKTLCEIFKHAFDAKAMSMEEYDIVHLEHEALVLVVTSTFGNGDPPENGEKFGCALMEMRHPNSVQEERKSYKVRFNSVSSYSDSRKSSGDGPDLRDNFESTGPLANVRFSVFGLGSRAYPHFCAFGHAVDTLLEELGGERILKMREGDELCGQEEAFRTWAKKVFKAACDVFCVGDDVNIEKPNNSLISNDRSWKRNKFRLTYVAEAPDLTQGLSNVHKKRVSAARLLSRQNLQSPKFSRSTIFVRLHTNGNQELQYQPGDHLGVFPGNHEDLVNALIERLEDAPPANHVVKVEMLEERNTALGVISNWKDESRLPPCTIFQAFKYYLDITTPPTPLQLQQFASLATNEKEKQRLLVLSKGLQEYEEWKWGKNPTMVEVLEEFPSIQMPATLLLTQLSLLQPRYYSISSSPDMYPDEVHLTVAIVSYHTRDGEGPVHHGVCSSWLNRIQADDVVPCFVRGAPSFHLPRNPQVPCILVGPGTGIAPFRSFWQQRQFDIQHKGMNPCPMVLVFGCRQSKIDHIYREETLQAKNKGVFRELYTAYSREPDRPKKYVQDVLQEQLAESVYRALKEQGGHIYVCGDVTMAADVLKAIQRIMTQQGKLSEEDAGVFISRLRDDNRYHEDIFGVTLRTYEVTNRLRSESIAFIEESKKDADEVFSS

[6] = target: T2, murine iNOS (Mus musculus, UniProt P29477); assay: NO production, hemoglobin capture assay; format: biochemical
[7] = target: T2, murine iNOS; assay: Inhibition of NO production; format: biochemical; conditions: 10 μM L-arginine, unit printed in cell/text as mM
[8] = cited from earlier work
[9] = tested on: NOS; conditions: cited from earlier work
[10] = target: T1, iNOS; assay: One-carbon metabolite of [14C]-NMOA-iNOS reaction; format: biochemical, murine; conditions: MeOX/FDH conversion, scintillation counting
[11] = read-out: Ks (spectral binding constant), imidazole displacement

CCONC(=N)NCCC[C@H](N)C(=O)O [NEOA, N^ω-ethoxy-L-arginine]
Kd [1, 11]: 0.12 ± 0.013 mM | NO production (Griess reagent) [2]: absence of NO production

C=O [formaldehyde]
Km [3]: 2500 µM

CN(O)C(=N)NCCC[C@H](N)C(=O)O [NHMA, N^ω-hydroxy-N^ω-methyl-L-arginine]
Kd [1, 11]: 0.034 ± 0.004 mM | NADPH:NO (moles of NADPH consumed per mole of NO formed) [4]: 15 and 15.0 ± 2.7 | kcat [5]: 0.0167 ± 0.0033 s⁻¹ | kcat, times lower compared to NHA [5]: ~13 times | Km [5]: 2 ± 0.4 µM | kcat [6]: 0.015 ± 0.0083 s⁻¹ | kcat, times lower compared to NHA [6]: about 18 times | Km ([6]; NO production, 22 °C, pH 7.5): 0.034 ± 0.006 mM

CC(C)(C)ONC(=N)NCCC[C@H](N)C(=O)O [tBOA, N^ω-tert-butyloxy-L-arginine]
Ki [7]: 7.4 ± 4.5 mM | kcat [6]: 0.005 ± 0.0017 s⁻¹ | Km ([6]; unit printed in cell/text as mM): 2.7 ± 0.8 mM

c1c[nH]cn1 [imidazole, reference compound]
Kd [1, 11]: 0.12 to 0.15 mM

N=C(NO)NCCC[C@H](N)C(=O)O [NHA, N^ω-hydroxy-L-arginine, reference compound]
Kd [1, 11]: 0.029 ± 0.004 mM | pKa [8]: 8.5 | NADPH:NO (moles of NADPH consumed per mole of NO formed) [4]: 0.7 ± 0.3 | kcat [5]: 0.217 ± 0.067 s⁻¹ | Km [5]: 5.7 ± 2.1 µM | kcat [6]: 0.267 ± 0.033 s⁻¹ | Km ([6]; NO production, 22 °C, pH 7.5): 0.022 ± 0.005 mM

CON(C)C(=N)NCCC[C@H](N)C(=O)O [NMMA, N^ω-methoxy-N^ω-methyl-L-arginine]
Kd [1, 11]: 0.07 ± 0.005 mM | NO production (Griess reagent) [2]: absence of NO production

CONC(=N)NCCC[C@H](N)C(=O)O [NMOA, N^ω-methoxy-L-arginine]
Kd [1, 11]: 0.122 ± 0.02 mM | NADPH:NO (moles of NADPH consumed per mole of NO formed) [4]: 8 and 8.0 ± 1.5 | kcat [5]: 0.03 ± 0.0083 s⁻¹ | kcat, times lower compared to NHA [5]: ~7 times | Km [5]: 11 ± 2 µM | kcat [6]: 0.0783 ± 0.0217 s⁻¹ | kcat, times lower compared to NHA [6]: about 4 times | Km ([6]; NO production, 22 °C, pH 7.5): 0.088 ± 0.008 mM

CN(CCC[C@H](N)C(=O)O)C(=N)NO [MHA, N^δ-methyl- N^ω-hydroxy-L-arginine]
Ki [7]: > 10 mM | Kd ([1]; read-out: Ks (spectral binding constant), unit printed in cell/text as mM): > 10 mM | NO production (Griess reagent) [2]: absence of NO production

CN=C(N)NCCC[C@H](N)C(=O)O [NMA, N^ω-Methyl-L-arginine]
kinact ([9]; inactivator of NOS): 0.07 min⁻¹ | KI (inactivation) ([9]; read-out: KI (inactivation), inactivator of NOS): 2.7 µM | Ki ([9]; read-out: Ki (competitive inhibitor), competitive inhibitor of NOS): 0.2 µM

[14CH3]ONC(=N)NCCC[C@H](N)C(=O)O [[^14C]-NMOA, N^ω-[^14C]-methoxy-L-arginine]
One-carbon metabolite [10]: methanol

CN(CCC[C@H](N)C(=O)O)C(=N)N [dMA, N^δ-Methyl-L-arginine]
Ki ([9]; binds weakly to the NOS active site): 1400 µM

N=C(N)NCCC[C@H](N)C(=O)O [arginine, L-arginine, reference compound]
NADPH:NO (moles of NADPH consumed per mole of NO formed) [4]: 1.5

CO [methanol]
Km [3]: ~2000 µM
